In publication PMC3792851 (Drug Design, Development and Therapy, 2013):

System: ABCG2-transfected HEK293 cells
Test: Sensitization of ABCG2-transfected cells to mitoxantrone, MTT assay
Assay type: cell-based, human
Conditions: no chalcone
Method in brief: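 ABCG2-transfected (resistant) and empty-vector (sensitive) HEK293 cells seeded at 1 × 10^4 cells/well and incubated overnight. Then grown 72 h at 37°C, 5% CO2 with increasing mitoxantrone; resistant cells ran with or without 1 μM test compound. Survival read by MTT against 0.1% DMSO medium controls. At least three replicates; mitoxantrone IG50 from fitted curves.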

In the case of `O=C1c2c(O)ccc(O)c2C(=O)c2c(NCCNCCO)ccc(NCCNCCO)c21` [mitoxantrone, Mitoxantrone], the “IG50 of mitoxantrone, resistant cells” value (ABCG2-transfected resistant cells) is reported as 82.8 ± 21.7 nM and the “IG50 of mitoxantrone, sensitive control cells” value (sensitive control HEK293 cells (empty vector)) is reported as 14.5 ± 3.6 nM.
